The text below walks through data of ChEMBL document CHEMBL3098105, “7,7'-Diazaindirubin--a small molecule inhibitor of casein kinase 2 in vitro and in cells” (Bioorg Med Chem, 2014).

Usually IC50 stands for the concentration at which inhibition is half-maximal. Lower therefore signals higher potency.

Holding throughout (format): functional, cell-based
In assay [1] the test system is MCF7. As to the kind of experiment: Antiproliferative activity against human MCF7 cells after 3 days by SRB assay. As to conditions: MCF7, 72 h. The procedure, abridged: (§1)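 Cells grown at 37 °C, 5% CO2, with 10% heat-inactivated FBS: LXFL529L in RPMI 1640, MCF7 and HT29 in DMEM. Seeded, allowed 24 h growth, then exposed to the drug at various concentrations for 3 days in serum medium. Fixed with TCA for 1 h at 4 °C, stained with 0.4% SRB, eluted in 10 mM Tris pH 10.5, read at 570 nm as % T/C. IC50 taken from dose–response curves of at least three independent experiments.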
(In SRB staining, fixed cells bind dye roughly in proportion to their protein.)

Assay [2] in a line: Antiproliferative activity against human LXFL 529L cells after 3 days by SRB assay. The settings on record: 72 h. The procedure, abridged:
as §1

The subject of assay [3] is HT-29. As to the kind of experiment: Antiproliferative activity against human HT-29 cells after 3 days by SRB assay. The settings on record: HT-29, 72 h. The procedure, abridged: as §1

Regarding `O=C1Nc2ccccc2/C1=C1/Nc2ccccc2C1=O` [INDIRUBIN], the concentration for half-maximal inhibition (IC50) in assay [1] is 4 µM; in assay [2] it was 9.9 µM.
In the case of `O=C1Nc2ccccc2/C1=C1/Nc2ncccc2C1=O`, the results for the half-maximal inhibitory concentration (IC50) in assay [1], in assay [3] and in assay [2] were 5 µM, greater than 10 µM and 4.4 µM, respectively.
For `O=C1Nc2ncccc2/C1=C1\C(=O)Nc2ncccc21`, in that order: greater than 100 µM, greater than 100 µM and greater than 100 µM.
For `O=C1/C(=C2\Nc3ncccc3C2=O)Nc2ncccc21`, in that order: greater than 100 µM, greater than 100 µM and greater than 100 µM.
For `O=C1Nc2ncccc2/C1=C1/Nc2ccccc2C1=O`, in that order: 3 µM, greater than 10 µM and 2.9 µM.
